From ChEMBL document CHEMBL1126834, “Chemistry, binding affinities, and behavioral properties of a new class of "antineophobic" mitochondrial DBI receptor complex (mDRC) ligands” (J Med Chem, 1993)
pIC50, pKi: −log10 of the molar value.

Tests used:
[1] = molecular target: GABA-A receptor; anion channel; assay: Inhibitory activity at GABA A receptor, measured by the ability to displace [3H]flumazenil from GABA A receptor in rat brain; type: tissue-based
Opioid receptor = Opioid receptor (Rattus norvegicus, UniProt P33533+P34975+P33535); assay: Displacement of [3H]naxolone from opiate receptor of rat brain
[2] = Inhibitory activity at GABA B receptor, measured by the ability to displace [3H]baclofen from GABA B receptor in rat brain; type: tissue-based
[3] = molecular target: Adrenergic receptor alpha; assay: Inhibitory activity by measuring its ability to displace [3H]WB-4101 from alpha-adrenergic receptor in rat brain; type: tissue-based
[4] = molecular target: Sigma receptor (Rattus norvegicus); assay: Tested for inhibitory activity by measuring its ability to displace [3H]3-PPP from sigma receptor in rat brain
[5] = Inhibitory activity by measuring its ability to displace [3H]spiperone from dopamine or serotonin 5-HT-1 receptors in rat brain; type: tissue-based
[6] = molecular target: T1, Gastrin/cholecystokinin type B receptor (Rattus norvegicus, UniProt P30553); assay: Inhibitory activity by measuring its ability to displace [3H]L-365260 from cholecystokinin receptor in rat brain; type: tissue-based
T1 sequence (P30553 whole entry): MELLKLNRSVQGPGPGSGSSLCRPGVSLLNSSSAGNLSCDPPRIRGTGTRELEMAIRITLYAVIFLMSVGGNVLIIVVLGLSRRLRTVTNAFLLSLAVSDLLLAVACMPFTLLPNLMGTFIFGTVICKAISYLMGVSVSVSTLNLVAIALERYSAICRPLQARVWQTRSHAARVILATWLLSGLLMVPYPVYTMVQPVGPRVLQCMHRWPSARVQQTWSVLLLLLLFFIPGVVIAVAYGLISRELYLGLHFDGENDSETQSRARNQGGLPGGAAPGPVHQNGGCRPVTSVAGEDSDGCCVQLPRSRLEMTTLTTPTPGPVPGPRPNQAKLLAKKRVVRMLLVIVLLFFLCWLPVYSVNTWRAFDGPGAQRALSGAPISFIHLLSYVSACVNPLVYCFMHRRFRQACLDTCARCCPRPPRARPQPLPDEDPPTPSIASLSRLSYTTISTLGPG

Adrenergic receptor beta = Adrenergic receptor beta (Rattus norvegicus, UniProt P18090+P10608+P26255); assay: Inhibitory activity by measuring its ability to displace [125I]pindolol from beta-adrenergic receptor in rat brain; type: tissue-based
[7] = molecular target: GABA-A receptor; anion channel; assay: Inhibitory activity at GABA A receptor, measured by the ability to displace [3H]GABA from GABA A receptor in rat brain; type: tissue-based
Cannabinoid receptor 1 = Cannabinoid receptor 1 (Rattus norvegicus, UniProt P20272); assay: Inhibitory activity, measured by displacement [3H]CP-55940 from cannabinoid receptor (CB1) in rat brain; type: tissue-based
Sequence of Cannabinoid receptor 1 (P20272 whole entry): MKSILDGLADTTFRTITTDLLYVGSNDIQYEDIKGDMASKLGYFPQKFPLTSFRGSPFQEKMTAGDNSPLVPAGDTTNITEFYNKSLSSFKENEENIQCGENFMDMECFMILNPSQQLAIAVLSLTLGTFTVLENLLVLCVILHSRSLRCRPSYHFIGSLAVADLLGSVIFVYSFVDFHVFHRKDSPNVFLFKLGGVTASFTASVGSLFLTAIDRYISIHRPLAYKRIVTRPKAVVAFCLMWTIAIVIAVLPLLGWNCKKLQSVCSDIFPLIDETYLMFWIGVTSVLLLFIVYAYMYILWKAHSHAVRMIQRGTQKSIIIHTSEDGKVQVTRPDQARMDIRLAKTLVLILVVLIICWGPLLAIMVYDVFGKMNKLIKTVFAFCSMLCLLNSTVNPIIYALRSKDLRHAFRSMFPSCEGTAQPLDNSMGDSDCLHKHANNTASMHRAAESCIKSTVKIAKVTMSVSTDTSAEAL

[8] = Tested for inhibitory activity by measuring its ability to displace [3H]AMPA from glutamate (non-NMDA) receptor in rat brain; type: tissue-based
Glutamate NMDA receptor = assay: Inhibitory activity by measuring its ability to displace [3H]-MK-801 from glutamate(NMDA) receptor in rat brain; type: tissue-based
[9] = Inhibitory activity by measuring its ability to displace [3H]glycine from glycine receptor in rat brain; type: tissue-based
[10] = molecular target: Serotonin 2 (5-HT2) receptor (Rattus norvegicus); assay: Inhibitory activity by measuring its ability to displace [3H]ketanserin from serotonin receptor in rat brain
[11] = molecular target: Adrenergic receptor alpha; assay: Inhibitory activity by measuring its ability to displace [3H]clonidine from alpha-adrenergic receptor in rat brain; type: tissue-based
[12] = molecular target: GABA-A receptor; anion channel; assay: Inhibitory activity at GABA A receptor, measured by the ability to displace [3H]zolpidem from GABA A receptor in rat brain; type: tissue-based
[13] = molecular target: GABA-A receptor; anion channel; assay: Inhibitory activity at GABA A receptor, measured by the ability to displace [35S]TBPS from GABA A receptor in rat brain; type: tissue-based
Translocator protein = Translocator protein (Rattus norvegicus, UniProt P16257); assay: Binding affinity against mitochondrial DBI complex (peripheral benzodiazepine receptor) using primary cultures of glial cells
Sequence of Translocator protein (P16257 whole entry, looked up): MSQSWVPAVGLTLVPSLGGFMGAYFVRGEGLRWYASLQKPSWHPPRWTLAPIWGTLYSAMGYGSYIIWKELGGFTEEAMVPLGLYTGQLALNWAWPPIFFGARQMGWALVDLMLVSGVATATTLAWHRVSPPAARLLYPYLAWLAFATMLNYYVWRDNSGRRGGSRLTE
Procedure, shortened: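 Glia from cerebella of 8-day-old Sprague–Dawley rat pups, trypsin-dissociated and grown 14 days (~95% astroglia). Cells lysed in 50 mM Hepes pH 7.4, 4 μg protein per tube. Incubated with [3H]4'-chlorodiazepam and competitor for 90 min at 4 °C, then filtered. Nonspecific binding defined with 10 μM 4'-chlorodiazepam. Triplicate competition curves; IC50 by nonlinear regression, converted to Ki (Bylund–Yamamura).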

CCCN(CCC)C(=O)Cc1c(-c2ccc(F)cc2)[nH]c2ccccc12
< 6.00: pIC50 [1] | pIC50 [2] | pIC50 [5] | pIC50 [6] | pIC50 [7] | pIC50 (Cannabinoid receptor 1) | pIC50 [8] | pIC50 (Glutamate NMDA receptor) | pIC50 [9] | pIC50 [12] | pIC50 [13]
7.00: pKi (Translocator protein)
> 1000 nM: IC50 (Opioid receptor) | IC50 [3] | IC50 [4] | IC50 (Adrenergic receptor beta) | IC50 [10] | IC50 [11]
